In ChEMBL document CHEMBL4715860 (J Med Chem, 2020):

Columns and labels:
[1] = biological target: Phosphatidylinositol 3-kinase catalytic subunit type 3 (Homo sapiens, UniProt Q8NEB9); test: Binding affinity to wild-type human partial length VPS34 (S282 to H879 residues) expressed in HEK293 cells measured after 1 hr by Kinomescan method; format: cell-based
Summary of the method: (§1)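 Compound given as an 11-point threefold series from 30 μM, in technical duplicate. Kd from a Hill fit with slope fixed at −1.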

[2] = biological target: Phosphatidylinositol 4-kinase beta (Homo sapiens, UniProt Q9UBF8); test: Binding affinity to wild-type human full length PIK4CB (M1 to M828 residues) expressed in HEK293 cells measured after 1 hr by Kinomescan method; format: cell-based; summary of the method: as §1
[3] = biological target: T1, CYP1A2 (Homo sapiens, UniProt P05177); test: Drug metabolism assessed as human recombinant CYP1A2 expressed in baculovirus infected insect cells-mediated metabolism by measuring parent compound remaining at 1 uM incubated for 60 mins in presence of NADPH regenerating system by UHPLC based LC-MS analysis; format: ADME; conditions: read-out: Stabilty
T1 sequence (P05177 whole entry): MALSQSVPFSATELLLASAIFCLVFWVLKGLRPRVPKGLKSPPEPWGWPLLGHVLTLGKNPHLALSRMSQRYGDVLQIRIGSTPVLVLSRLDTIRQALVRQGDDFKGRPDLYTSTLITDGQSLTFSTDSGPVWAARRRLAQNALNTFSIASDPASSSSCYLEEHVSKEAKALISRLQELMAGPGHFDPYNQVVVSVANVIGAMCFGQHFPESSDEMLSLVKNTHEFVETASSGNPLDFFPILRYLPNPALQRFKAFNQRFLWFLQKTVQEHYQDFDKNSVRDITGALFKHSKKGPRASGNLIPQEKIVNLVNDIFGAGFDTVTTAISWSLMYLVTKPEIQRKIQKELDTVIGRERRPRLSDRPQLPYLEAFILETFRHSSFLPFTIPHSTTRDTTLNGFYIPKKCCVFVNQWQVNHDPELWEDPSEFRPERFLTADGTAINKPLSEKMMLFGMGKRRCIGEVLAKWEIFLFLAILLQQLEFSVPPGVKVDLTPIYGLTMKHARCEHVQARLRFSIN

[4] = biological target: PI3-kinase p110-alpha/p85-alpha (Homo sapiens, UniProt P42336); test: Inhibition of alexa fluor 647-labeled kinase tracer 314 binding to recombinant human N-terminal His-tagged p110alpha/p85alpha expressed in baculovirus expression system measured after 60 mins by LanthaScreen TR-FRET assay relative to control
[5] = biological target: T2, CYP1A1 (Homo sapiens, UniProt P04798); test: Drug metabolism assessed as human recombinant CYP1A1 expressed in baculovirus infected insect cells-mediated metabolism by measuring parent compound remaining at 1 uM incubated for 60 mins in presence of NADPH regenerating system by UHPLC based LC-MS analysis; format: ADME; conditions: read-out: Stabilty
T2 sequence (P04798 whole entry): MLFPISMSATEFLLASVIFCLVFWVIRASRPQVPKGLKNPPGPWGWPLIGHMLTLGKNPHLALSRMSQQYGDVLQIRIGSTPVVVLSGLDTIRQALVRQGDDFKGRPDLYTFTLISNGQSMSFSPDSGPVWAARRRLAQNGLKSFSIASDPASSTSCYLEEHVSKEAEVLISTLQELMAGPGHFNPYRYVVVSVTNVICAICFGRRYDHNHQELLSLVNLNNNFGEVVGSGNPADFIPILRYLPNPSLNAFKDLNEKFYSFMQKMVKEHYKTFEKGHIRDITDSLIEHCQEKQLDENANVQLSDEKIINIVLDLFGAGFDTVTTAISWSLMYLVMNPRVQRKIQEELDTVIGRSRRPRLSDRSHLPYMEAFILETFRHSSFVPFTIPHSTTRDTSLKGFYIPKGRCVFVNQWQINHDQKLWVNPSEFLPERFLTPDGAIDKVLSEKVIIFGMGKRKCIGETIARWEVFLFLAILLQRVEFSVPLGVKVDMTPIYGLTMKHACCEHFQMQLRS

[6] = biological target: Phosphatidylinositol 4,5-bisphosphate 3-kinase catalytic subunit gamma isoform (Homo sapiens, UniProt P48736); test: Binding affinity to wild-type human partial length PIK3CG (S144 to A1102 residues) expressed in HEK293 cells measured after 1 hr by Kinomescan method; format: cell-based; summary of the method: as §1
[7] = biological target: T3, Phosphatidylinositol 4,5-bisphosphate 3-kinase catalytic subunit delta isoform (Homo sapiens, UniProt O00329); test: Binding affinity to wild-type human partial length PIK3CD (R108 to Q1044 residues) expressed in HEK293 cells measured after 1 hr by Kinomescan method; format: cell-based; summary of the method: as §1
T3 sequence (O00329 whole entry): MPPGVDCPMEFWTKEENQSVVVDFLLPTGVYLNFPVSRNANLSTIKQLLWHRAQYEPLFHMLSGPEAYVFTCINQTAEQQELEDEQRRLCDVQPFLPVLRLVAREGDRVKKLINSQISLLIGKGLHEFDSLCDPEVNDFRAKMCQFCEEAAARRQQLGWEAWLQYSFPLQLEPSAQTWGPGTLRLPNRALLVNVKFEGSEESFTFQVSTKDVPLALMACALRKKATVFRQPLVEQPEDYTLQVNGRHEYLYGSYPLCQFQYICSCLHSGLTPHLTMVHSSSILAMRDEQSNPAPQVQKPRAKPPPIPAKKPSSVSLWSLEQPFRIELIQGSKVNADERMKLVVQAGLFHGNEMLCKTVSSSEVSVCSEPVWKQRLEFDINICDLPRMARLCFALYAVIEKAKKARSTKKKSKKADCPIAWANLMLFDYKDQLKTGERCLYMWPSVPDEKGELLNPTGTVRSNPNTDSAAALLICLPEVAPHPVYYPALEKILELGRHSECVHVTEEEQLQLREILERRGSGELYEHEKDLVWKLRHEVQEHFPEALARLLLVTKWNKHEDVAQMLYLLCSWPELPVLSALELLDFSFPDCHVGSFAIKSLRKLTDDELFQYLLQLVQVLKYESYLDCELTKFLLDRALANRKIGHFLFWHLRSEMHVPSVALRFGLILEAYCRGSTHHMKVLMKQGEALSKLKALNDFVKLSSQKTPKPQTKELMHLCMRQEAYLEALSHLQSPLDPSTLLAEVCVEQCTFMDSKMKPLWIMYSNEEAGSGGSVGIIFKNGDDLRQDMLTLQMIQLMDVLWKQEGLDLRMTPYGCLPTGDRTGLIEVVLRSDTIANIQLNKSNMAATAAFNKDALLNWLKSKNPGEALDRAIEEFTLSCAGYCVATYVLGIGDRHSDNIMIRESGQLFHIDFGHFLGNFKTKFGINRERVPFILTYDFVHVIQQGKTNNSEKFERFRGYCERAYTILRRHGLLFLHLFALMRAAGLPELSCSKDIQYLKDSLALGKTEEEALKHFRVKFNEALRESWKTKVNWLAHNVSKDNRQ

[8] = biological target: Phosphatidylinositol 4,5-bisphosphate 3-kinase catalytic subunit alpha isoform (Homo sapiens, UniProt P42336); test: Binding affinity to wild-type human partial length PIK3CA (R108 to N1068 residues) expressed in HEK293 cells measured after 1 hr by Kinomescan method; format: cell-based; summary of the method: as §1
Phosphatidylinositol 4,5-bisphosphate 3-kinase catalytic subunit alpha isoform, sequence (P42336 whole entry, the tested form may be a part, canonical isoform): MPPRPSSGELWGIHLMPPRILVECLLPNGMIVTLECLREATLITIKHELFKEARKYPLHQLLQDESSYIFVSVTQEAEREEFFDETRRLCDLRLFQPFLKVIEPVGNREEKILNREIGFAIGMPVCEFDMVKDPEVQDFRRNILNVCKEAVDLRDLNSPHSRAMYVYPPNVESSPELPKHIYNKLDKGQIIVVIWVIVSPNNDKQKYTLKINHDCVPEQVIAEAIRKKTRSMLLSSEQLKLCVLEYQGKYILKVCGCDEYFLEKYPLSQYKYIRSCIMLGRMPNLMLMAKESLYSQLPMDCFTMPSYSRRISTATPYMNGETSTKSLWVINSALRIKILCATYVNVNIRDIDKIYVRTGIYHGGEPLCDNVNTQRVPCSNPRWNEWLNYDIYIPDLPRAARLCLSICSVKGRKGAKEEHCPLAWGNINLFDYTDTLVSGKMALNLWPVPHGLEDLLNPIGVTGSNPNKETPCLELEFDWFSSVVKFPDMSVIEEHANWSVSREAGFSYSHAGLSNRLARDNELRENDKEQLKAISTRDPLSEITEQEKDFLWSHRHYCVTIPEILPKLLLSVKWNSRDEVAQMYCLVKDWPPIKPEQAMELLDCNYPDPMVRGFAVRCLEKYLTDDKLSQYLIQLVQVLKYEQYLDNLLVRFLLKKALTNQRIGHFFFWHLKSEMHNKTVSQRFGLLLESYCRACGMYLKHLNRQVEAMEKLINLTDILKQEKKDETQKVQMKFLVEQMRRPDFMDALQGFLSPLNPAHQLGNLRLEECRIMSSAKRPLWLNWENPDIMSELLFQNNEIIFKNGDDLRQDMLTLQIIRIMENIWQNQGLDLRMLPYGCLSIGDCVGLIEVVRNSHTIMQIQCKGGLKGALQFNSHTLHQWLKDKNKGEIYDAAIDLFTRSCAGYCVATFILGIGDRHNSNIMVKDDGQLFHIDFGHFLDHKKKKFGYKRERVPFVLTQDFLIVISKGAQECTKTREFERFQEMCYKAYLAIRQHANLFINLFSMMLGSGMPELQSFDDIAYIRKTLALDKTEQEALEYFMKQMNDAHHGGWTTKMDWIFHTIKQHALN

Phosphatidylinositol 3-kinase catalytic subunit type 3, sequence (Q8NEB9 whole entry, the tested form may be a part): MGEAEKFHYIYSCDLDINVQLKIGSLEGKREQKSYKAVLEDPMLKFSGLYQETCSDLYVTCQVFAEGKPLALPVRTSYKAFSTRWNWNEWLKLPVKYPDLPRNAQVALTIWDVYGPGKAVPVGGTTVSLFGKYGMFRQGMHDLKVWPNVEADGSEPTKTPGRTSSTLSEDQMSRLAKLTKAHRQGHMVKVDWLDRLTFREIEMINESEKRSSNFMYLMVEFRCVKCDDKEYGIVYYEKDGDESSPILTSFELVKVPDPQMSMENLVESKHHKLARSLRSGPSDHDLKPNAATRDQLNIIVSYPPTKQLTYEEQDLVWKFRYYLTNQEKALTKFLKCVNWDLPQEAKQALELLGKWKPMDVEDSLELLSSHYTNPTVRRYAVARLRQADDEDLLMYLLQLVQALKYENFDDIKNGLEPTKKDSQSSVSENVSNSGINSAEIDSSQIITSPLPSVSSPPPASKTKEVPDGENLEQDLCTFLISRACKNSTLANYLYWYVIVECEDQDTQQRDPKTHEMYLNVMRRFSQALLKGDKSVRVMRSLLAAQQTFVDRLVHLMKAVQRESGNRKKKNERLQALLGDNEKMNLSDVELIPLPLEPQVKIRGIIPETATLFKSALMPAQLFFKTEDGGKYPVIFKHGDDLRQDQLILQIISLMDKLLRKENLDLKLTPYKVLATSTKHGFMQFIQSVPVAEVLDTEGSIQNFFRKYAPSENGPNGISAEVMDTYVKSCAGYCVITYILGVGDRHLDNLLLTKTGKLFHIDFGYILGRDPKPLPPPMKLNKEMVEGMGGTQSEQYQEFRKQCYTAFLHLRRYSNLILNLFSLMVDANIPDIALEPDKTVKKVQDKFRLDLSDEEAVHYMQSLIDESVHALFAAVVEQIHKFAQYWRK
Phosphatidylinositol 4,5-bisphosphate 3-kinase catalytic subunit gamma isoform, sequence (P48736 whole entry, the tested form may be a part, canonical isoform): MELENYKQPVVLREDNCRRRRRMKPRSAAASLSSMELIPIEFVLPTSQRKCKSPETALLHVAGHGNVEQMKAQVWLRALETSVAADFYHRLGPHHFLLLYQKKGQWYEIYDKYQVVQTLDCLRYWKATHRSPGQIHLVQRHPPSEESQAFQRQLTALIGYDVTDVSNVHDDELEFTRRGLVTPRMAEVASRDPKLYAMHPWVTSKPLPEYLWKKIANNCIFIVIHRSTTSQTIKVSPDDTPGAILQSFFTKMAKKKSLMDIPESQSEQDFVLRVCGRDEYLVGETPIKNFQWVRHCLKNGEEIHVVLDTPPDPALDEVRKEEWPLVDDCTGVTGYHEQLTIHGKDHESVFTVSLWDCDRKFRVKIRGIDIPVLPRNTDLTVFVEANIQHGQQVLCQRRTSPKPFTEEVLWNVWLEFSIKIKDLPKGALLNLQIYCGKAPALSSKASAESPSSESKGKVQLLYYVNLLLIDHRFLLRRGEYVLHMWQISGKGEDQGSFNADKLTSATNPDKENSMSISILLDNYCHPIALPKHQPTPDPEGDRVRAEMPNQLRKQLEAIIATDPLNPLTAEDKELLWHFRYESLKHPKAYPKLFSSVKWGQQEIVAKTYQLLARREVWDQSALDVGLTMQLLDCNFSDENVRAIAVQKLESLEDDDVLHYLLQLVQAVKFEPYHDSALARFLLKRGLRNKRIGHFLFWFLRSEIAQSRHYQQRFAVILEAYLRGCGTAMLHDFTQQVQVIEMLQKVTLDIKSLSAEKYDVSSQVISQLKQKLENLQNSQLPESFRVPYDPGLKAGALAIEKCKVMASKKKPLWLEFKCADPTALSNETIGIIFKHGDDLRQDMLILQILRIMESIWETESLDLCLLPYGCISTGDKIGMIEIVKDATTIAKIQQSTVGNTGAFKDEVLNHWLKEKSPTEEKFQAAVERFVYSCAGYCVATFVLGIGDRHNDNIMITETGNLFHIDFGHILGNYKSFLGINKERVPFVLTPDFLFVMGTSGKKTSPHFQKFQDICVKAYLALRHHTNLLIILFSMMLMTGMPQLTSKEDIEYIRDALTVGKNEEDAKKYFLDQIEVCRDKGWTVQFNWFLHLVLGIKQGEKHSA
Phosphatidylinositol 4-kinase beta, sequence (Q9UBF8 whole entry, the tested form may be a part): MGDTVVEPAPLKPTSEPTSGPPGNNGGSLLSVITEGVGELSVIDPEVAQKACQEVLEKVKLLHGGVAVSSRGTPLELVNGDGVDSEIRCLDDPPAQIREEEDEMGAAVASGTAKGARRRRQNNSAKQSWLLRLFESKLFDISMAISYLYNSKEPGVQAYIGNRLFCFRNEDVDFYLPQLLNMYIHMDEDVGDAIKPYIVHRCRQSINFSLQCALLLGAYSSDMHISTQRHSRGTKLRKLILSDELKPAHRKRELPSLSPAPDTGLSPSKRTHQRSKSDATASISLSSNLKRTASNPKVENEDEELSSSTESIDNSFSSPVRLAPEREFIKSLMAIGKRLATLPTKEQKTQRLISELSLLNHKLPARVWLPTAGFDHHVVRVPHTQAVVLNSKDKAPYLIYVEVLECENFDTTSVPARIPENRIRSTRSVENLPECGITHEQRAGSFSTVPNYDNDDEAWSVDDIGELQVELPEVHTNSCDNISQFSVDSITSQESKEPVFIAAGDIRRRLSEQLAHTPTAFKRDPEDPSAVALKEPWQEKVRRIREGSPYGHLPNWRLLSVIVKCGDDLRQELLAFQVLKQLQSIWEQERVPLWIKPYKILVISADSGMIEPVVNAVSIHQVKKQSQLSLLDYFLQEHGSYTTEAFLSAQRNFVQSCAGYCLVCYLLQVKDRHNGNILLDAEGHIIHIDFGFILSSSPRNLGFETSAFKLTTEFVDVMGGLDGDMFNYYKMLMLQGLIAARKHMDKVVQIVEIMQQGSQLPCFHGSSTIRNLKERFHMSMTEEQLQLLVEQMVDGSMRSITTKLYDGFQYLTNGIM
PI3-kinase p110-alpha/p85-alpha, sequence (P27986 whole entry): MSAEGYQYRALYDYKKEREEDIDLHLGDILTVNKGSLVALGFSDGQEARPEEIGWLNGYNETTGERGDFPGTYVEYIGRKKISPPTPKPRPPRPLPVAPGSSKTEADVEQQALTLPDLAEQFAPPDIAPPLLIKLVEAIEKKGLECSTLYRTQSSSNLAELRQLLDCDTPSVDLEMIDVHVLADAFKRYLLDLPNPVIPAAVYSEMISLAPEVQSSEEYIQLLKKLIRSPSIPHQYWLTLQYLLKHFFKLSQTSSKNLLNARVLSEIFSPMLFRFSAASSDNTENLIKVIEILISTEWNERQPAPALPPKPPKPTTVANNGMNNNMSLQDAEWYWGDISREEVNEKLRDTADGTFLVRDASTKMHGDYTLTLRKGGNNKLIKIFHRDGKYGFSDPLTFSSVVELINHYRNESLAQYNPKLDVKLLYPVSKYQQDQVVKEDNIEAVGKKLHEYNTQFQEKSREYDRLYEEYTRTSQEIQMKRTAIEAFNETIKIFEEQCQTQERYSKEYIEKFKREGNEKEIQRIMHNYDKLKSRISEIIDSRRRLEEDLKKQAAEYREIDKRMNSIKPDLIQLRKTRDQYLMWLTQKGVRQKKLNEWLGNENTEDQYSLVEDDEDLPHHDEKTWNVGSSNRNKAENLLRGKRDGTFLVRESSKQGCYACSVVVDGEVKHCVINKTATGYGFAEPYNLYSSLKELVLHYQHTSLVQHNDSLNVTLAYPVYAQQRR
PI3-kinase p110-alpha/p85-alpha, sequence (P42336 whole entry): as the sequence (P42336 whole entry, the tested form may be a part, canonical isoform) above

Structure (SMILES) | Kd [1] | Kd [2] | remaining at 1 h, 1 µM [3] | Ki [4] | remaining at 1 h, 1 µM [5] | Kd [6] | Kd [7] | Kd [8]
C[C@@H]1COCCN1c1nc(-c2cnc(N)cc2C(F)F)nc(N2[C@H](C)COC[C@@H]2C)n1 | 65 nM | > 30000 nM | 98.5% | 287 nM | 45.1% | 1350 nM | 3500 nM | 110 nM
C[C@@H]1COCCN1c1nc(-c2cnc(N)cc2C(F)F)nc(N2CCOCC2(C)C)n1 | 28 nM | > 30000 nM | 101% | 469 nM | 1.9% | 595 nM | 2450 nM | 81 nM
